Measured values of several laboratories.
Protocols differ between the studies behind these lines.
Target: Serine/threonine-protein kinase tousled-like 1 (TLK1, Homo sapiens, UniProt Q9UKI8)
One construct used (Q9UKI8 1-766): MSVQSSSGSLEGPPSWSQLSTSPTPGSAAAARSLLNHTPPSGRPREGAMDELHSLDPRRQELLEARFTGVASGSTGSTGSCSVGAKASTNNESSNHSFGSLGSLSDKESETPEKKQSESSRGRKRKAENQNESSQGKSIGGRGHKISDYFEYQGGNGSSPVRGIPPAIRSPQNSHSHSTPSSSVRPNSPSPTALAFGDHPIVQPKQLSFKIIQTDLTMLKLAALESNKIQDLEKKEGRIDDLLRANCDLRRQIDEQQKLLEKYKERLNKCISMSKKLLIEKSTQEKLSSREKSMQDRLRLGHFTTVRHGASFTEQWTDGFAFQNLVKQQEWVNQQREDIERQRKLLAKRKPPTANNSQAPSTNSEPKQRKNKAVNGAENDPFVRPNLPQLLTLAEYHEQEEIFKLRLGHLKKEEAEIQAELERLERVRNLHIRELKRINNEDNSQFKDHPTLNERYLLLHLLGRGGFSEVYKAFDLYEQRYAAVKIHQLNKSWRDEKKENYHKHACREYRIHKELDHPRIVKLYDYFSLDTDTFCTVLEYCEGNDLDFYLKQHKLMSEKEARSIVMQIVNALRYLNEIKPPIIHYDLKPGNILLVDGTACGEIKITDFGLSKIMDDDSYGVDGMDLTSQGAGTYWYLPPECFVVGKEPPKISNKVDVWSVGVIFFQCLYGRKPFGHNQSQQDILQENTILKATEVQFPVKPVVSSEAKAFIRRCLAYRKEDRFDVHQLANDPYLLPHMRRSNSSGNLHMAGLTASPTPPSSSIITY

Cc1ccc(NC(=O)c2ccc(C)c(C(F)(F)F)c2)cc1C#Cc1nn(C2CCC(O)CC2)c2ncnc(N)c12 (stereo not shown)
remaining signal (cell-free assay; 10 µM): 95%

CC(C)(O)[C@H]1CC[C@H](Nc2ccc3ncc(-c4cccc(C(F)(F)F)c4)n3n2)CC1
remaining activity (enzyme activity; inhibitor; 1 µM): 94.2%

C[C@H](c1ccnc(Nc2nc3ccc(-c4cc(N(C)C)ncn4)cc3[nH]2)c1)N1CCN(C(=O)CC(F)(F)F)CC1
remaining binding (cell-free assay; competition with immobilised ligand; 0.1 µM): 76%

CN1CC(Oc2cnc(C#N)cc2-c2ccn3nc(NC(=O)C4CC4)cc3c2)C1
inhibition (enzyme activity; inhibitor; 1 µM): -13%

COc1cc(Cl)c(C(=O)N[C@@H](CN[C@H]2CC[C@@H](N)CC2)Cc2ccc(C#N)cc2)cc1-c1ccc(CN[C@H](C)c2ccc(C)cc2)o1
remaining activity (enzyme activity; inhibitor; 1 µM): 94%

Nc1ncnc2occ(-c3ccc(NC(=O)Nc4cc(C(F)(F)F)ccc4F)cc3)c12
remaining signal (cell-free assay; inhibitor; 20 µM): 39%

CC(C)(C)c1nc2c(s1)c1nc(N)ncc1c1ccc(NS(=O)(=O)c3c(F)cccc3F)c(F)c12
remaining activity (enzyme activity; inhibitor; radiometric; 1 µM): 92%

O=C(Nc1cnn(-c2csc(C(=O)NC3COC3)c2)c1)Nc1c(F)cccc1Cl
remaining activity (enzyme activity; inhibitor; 5 µM): 53.4%

CC(C)(C)c1nc(-c2cccc(NS(=O)(=O)c3c(F)cccc3F)c2F)c(-c2ccnc(N)n2)s1
remaining activity (enzyme activity; inhibitor; radiometric; 1 µM): 108%

Cc1ccc(C(=O)Nc2ccc(CN3CCN(C)CC3)c(C(F)(F)F)c2)cc1C#Cc1cnc2cccnn12
remaining activity (enzyme activity; inhibitor; 23.5 nM): 100%

C[C@@H](c1cccc(C#N)c1)n1cc(Cl)cc(C(N)=O)c1=N
remaining binding (cell-free assay; competition with immobilised ligand; 1 µM): 100%

Cc1ccc(C(=O)NCc2ccsc2)cc1C#Cc1cn(C(C)C)c2ncnc(N)c12
activity vs control (enzyme activity; inhibitor; 1 µM): 80%

COc1ccc2c(O[C@@H]3C[C@H]4C(=O)N[C@]5(C(=O)O)CC5/C=C\CCCCC[C@H](NC(=O)OC5CCCC5)C(=O)N4C3)cc(-c3csc(NC(=O)C(C)C)n3)nc2c1C (stereo partly shown)
remaining binding (cell-free assay; competition with immobilised ligand; 1 µM): 100%

Cc1sc(C(=O)NC2COC2)cc1-n1cc(NC(=O)Nc2c(F)cccc2Cl)cn1
remaining activity (enzyme activity; inhibitor; 10 µM): 105%

COc1cc(/C=C/C(=O)CC(=O)/C=C/c2ccc(O)c(OC)c2)ccc1O
activity vs control (enzyme activity; inhibitor; 1 µM): 128%

COc1cc(Nc2cnc(C#N)c(O[C@H](C)CN(C)C)n2)ncc1-c1cnn(C)c1
remaining activity (enzyme activity; inhibitor; radiometric; 10 µM): 93%

O=C(N1CCS(=O)(=O)CC1)N1C[C@H](c2ccc(OC(F)(F)F)cc2)C[C@H](c2nc(C3CC3)no2)C1
remaining binding (cell-free assay; competition with immobilised ligand; 1 µM): 94%

Cc1cc(NC(=O)c2cccc3cc(-c4cccc5[nH]nc(N)c45)ccc23)ccc1F
activity vs control (enzyme activity; inhibitor; 0.1 µM): 88%

Cc1cnc(NC2CCOCC2)nc1-n1cnc(C(=O)NC(CN)c2cc(F)cc(Cl)c2)c1 (stereo not shown)
remaining activity (enzyme activity; inhibitor; radiometric; 1 µM): 99%
